Laboratory results as given in ChEMBL document CHEMBL3868627, “Radical scavenging and antibacterial activity of caffemides against gram positive, gram negative and clinical drug resistance bacteria” (Bioorg Med Chem Lett, 2016).

Assay: Antioxidant activity assessed as DPPH free radical scavenging activity measured after 30 mins by spectrophotometry
Type: functional
Outline: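 DPPH radical scavenging in ethanolic solution with a final DPPH concentration of 100 µM. Absorbance read at 517 nm. Percent inhibition = (A control − A test)/A control, where the control is DPPH without sample. The inhibition-versus-concentration plot gives EC50, the concentration giving a 50% drop in absorbance. Mean ± S.D. of three independent trials.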

EC50	Compound
27 µM	O=C(/C=C/c1ccc(O)c(O)c1)Nc1ccccc1Sc1ccccc1
30.9 µM	O=C(O)/C=C/c1ccc(O)c(O)c1 [CAFFEIC ACID]
47.3 µM	O=C(/C=C/c1ccc(O)c(O)c1)Nc1ccc2ccccc2c1
11.9 µM	CC(C)(C)c1ccc(O)c(NC(=O)/C=C/c2ccc(O)c(O)c2)c1
52.6 µM	O=C(/C=C/c1ccc(O)c(O)c1)Nc1ccccc1
5.51 µM	O=C(/C=C/c1ccc(O)c(O)c1)Nc1cc(Cl)c(O)c(Cl)c1
10.6 µM	CC(=O)c1cccc(NC(=O)/C=C/c2ccc(O)c(O)c2)c1
24.1 µM	O=C(/C=C/c1ccc(O)c(O)c1)Nc1ccc(F)cc1
50.9 µM	VITAMIN E
36 µM	Nc1ccc(NC(=O)/C=C/c2ccc(O)c(O)c2)cc1
58.8 µM	O=C(/C=C/c1ccc(O)c(O)c1)NCCc1c[nH]c2ccccc12
13.2 µM	Cc1cc([N+](=O)[O-])ccc1NC(=O)/C=C/c1ccc(O)c(O)c1
7.21 µM	O=C(/C=C/c1ccc(O)c(O)c1)Nc1ccc([N+](=O)[O-])cc1
